Measurements reported in ChEMBL document CHEMBL2163285, “Chrolactomycins from the actinomycete actinospica” (2012).
≈ marks a conversion by molar mass, not a printed value.

How the values were obtained:
Assay type in all cases: functional
Micrococcus luteus = assay: Antimicrobial activity against Micrococcus luteus 108 assessed as growth inhibition after 20 to 24 hrs by broth microdilution method
Summary of the method: (§1)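 CLSI broth microdilution in Mueller Hinton broth supplemented with 20 mg/L CaCl2 and 10 mg/L MgCl2. Cells from frozen stocks were seeded at 5 × 10^5 cfu/mL and incubated at 37 °C, then read after 20−24 h. The MIC is the lowest concentration giving complete suppression of visible growth.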

Staphylococcus aureus [1] = assay: Antimicrobial activity against Staphylococcus aureus ATCC 29213 assessed as growth inhibition after 20 to 24 hrs by broth microdilution method; summary of the method: as §1
Bacillus subtilis = assay: Antimicrobial activity against Bacillus subtilis 168 assessed as growth inhibition after 20 to 24 hrs by broth microdilution method; summary of the method: as §1
Streptococcus pyogenes = assay: Antimicrobial activity against Streptococcus pyogenes 49 assessed as growth inhibition after 20 to 24 hrs by broth microdilution method
Summary of the method: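 Streptococcus pyogenes was grown in Todd Hewitt broth and tested by CLSI broth microdilution. The MIC is the lowest concentration causing complete suppression of visible growth.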

Staphylococcus aureus [2] = assay: Antimicrobial activity against Staphylococcus aureus ATCC 6538P assessed as growth inhibition after 20 to 24 hrs by broth microdilution method; summary of the method: as §1

Row | MIC (Micrococcus luteus) [µg/mL] | MIC (Staphylococcus aureus [1]) [µg/mL] | MIC (Bacillus subtilis) [µg/mL] | MIC (Streptococcus pyogenes) [µg/mL] | MIC (Staphylococcus aureus [2]) [µg/mL] | SMILES
1 | 8 (≈ 18.5 µM) | 2 (≈ 4.62 µM) | 8 (≈ 18.5 µM) | 16 (≈ 37 µM) | 2 (≈ 4.62 µM) | C=C1C(=O)[C@]2(OC)C(=O)O[C@@]34C[C@H](C)C(C(=O)O)=C[C@@H]3CCC[C@@H](C)C[C@@H](C)[C@H]1O[C@H]24 (relative stereo)
2 | 8 (≈ 17.8 µM) | 64 (≈ 143 µM) | 128 (≈ 285 µM) | 8 (≈ 17.8 µM) | 32 (≈ 71.3 µM) | C=C1C(=O)[C@]2(OC)C(=O)O[C@@]34C[C@H](C)C(C(=O)O)=C[C@@H]3CCC[C@@H](C)[C@H](O)[C@@H](C)[C@H]1O[C@H]24 (relative stereo)

Row | SMILES | MIC (Micrococcus luteus) [µg/mL] | MIC (Staphylococcus aureus [1]) [µg/mL] | MIC (Bacillus subtilis) [µg/mL] | MIC (Streptococcus pyogenes) [µg/mL] | MIC (Staphylococcus aureus [2]) [µg/mL]
3 | CN[C@H](CC(C)C)C(=O)N[C@H]1C(=O)N[C@@H](CC(N)=O)C(=O)N[C@H]2C(=O)N[C@H]3C(=O)N[C@H](C(=O)N[C@H](C(=O)O)c4cc(O)cc(O)c4-c4cc3ccc4O)[C@H](O)c3ccc(c(Cl)c3)Oc3cc2cc(c3O[C@@H]2O[C@H](CO)[C@@H](O)[C@H](O)[C@H]2O[C@H]2C[C@](C)(N)[C@H](O)[C@H](C)O2)Oc2ccc(cc2Cl)[C@H]1O [VANCOMYCIN] | 0.125 (≈ 0.0863 µM) | – | 0.25 (≈ 0.173 µM) | – | –
